Measured values collected from several papers.
Protocols differ between the studies behind these lines.
Target: TRAF2 and NCK-interacting protein kinase (TNIK, Homo sapiens, UniProt Q9UKE5)

Compound | assay | conditions | endpoint | result
N#CC1c2c([nH]c3c(Cl)c(Cl)ccc23)C(=O)NC12CCCCC2 (racemic) | thermal stability, DSF | 10 µM | ΔTm | 0 °C
O=C(O)[C@H]1[C@H](Cn2nnc3ccccc3c2=O)CC[C@@H]1C(=O)c1ccc(OCCC2CCOCC2)cc1 | cell-free assay, competition with immobilised ligand | 1 µM | remaining binding | 84%
C=CC(=O)Nc1cc(Nc2nccc(Nc3cc(Cl)c(F)cc3C(C)(C)O)n2)c(OC)cc1N1CC[C@@H](N(C)C)C1 | enzyme activity, inhibitor | 1 µM | inhibition | 47%
O=C(Nc1cnn(-c2csc(C(=O)NC3COC3)c2)c1)Nc1ccccc1Cl | enzyme activity, inhibitor | 5 µM | remaining activity | 53.2%
Cn1cc(Cl)c2c(Oc3c(F)cc(Nc4cc(Cl)nc(N)n4)cc3F)ccnc21 | cell-free assay, competition with immobilised ligand | 0.1 µM | remaining binding | 96%
Cn1c2c(c3ccc(Cl)c(Cl)c31)C(C#N)C1(CCNCC1)NC2=O (racemic) | thermal stability, DSF | 10 µM | ΔTm | -0.1 °C
CS(=O)(=O)Nc1cccc(-c2csc(NC(=O)CSc3nc4nccnc4c(=O)n3CCc3ccccc3)n2)c1 | enzyme activity, inhibitor | 10 µM | inhibition | -2%
CNC(=O)c1cc2c(Oc3ccc(NC(=O)C4(C(=O)Nc5ccc(F)cc5)CC4)cc3)ccnc2cc1OC | enzyme activity, inhibitor, radiometric | 1 µM | inhibition | 73%
CCN1CCC2(CC1)NC(=O)c1c(c3ccc(Cl)c(Cl)c3n1C)C2C#N (racemic) | thermal stability, DSF | 10 µM | ΔTm | 0 °C
O=C(N[C@H]1CCCCC/C=C\C2C[C@@]2(C(=O)O)NC(=O)[C@@H]2C[C@@H](Oc3ccncc3)CN2C1=O)OC1CCCC1 (some centres unmarked) | binding, competition with immobilised ligand | 1 µM | remaining binding | 78%
Cn1c2c(c3ccccc31)C(C#N)C(C)(C)NC2=O (centres unmarked) | thermal stability, DSF | 10 µM | ΔTm | -0.1 °C
COc1cc(Cl)c(C(=O)N[C@@H](CN[C@H]2CC[C@@H](N)CC2)Cc2ccc(C#N)cc2)cc1-c1ccc(CN[C@H](C)c2ccc(C)cc2)o1 | enzyme activity, inhibitor | 1 µM | remaining activity | 100%
CS(=O)(=O)c1cc(C2(NC(=O)c3cncc4c3cnn4-c3ccc(F)cc3)CC2)ccn1 | cell-free assay, competition with immobilised ligand | 1 µM | remaining binding | 95%
CC(C)(O)[C@H]1CC[C@H](Nc2ccc3ncc(-c4cccc(C(F)(F)F)c4)n3n2)CC1 | enzyme activity, inhibitor | 1 µM | remaining activity | 96.9%
Cn1cnc(Br)c1C1=CN(c2ncnc3[nH]cnc23)CCS1 | enzyme activity, inhibitor, radiometric | 50 nM | inhibition | 21.5%
CN1CCN(c2cnc3c(C4CCN(C(=O)c5ccc(OC(F)(F)F)cc5N)CC4)ncnc3c2)CC1 | cell-free assay, competition with immobilised ligand | 1 µM | remaining binding | 100%
CN1CCC2(CC1)NC(=O)c1c(c3ccc(Cl)c(Cl)c3n1C)C2C#N (racemic) | thermal stability, DSF | 10 µM | ΔTm | 0 °C
c1ccc(CNc2nc(N3CCOc4ccccc43)nc3c2CCCC3)cc1 | target engagement in cells, inhibitor, chemoproteomics | 20 mM | inhibition | -8%
C[C@@H]1CN(c2cc(-c3nn(C)c4ccc(OC5(C)CC5)cc34)ncn2)C[C@H](C)O1 | cell-free assay, competition with immobilised ligand | 1 µM | remaining binding | 80%
CCC1(CC)NC(=O)c2c(c3ccc(Cl)c(Cl)c3n2C)C1C#N (centres unmarked) | thermal stability, DSF | 10 µM | ΔTm | 0.3 °C
